Experimental data taken from ChEMBL document CHEMBL3045677, “Sulfonamide-1,2,4-thiadiazole derivatives as antifungal and antibacterial agents: synthesis, biological evaluation, lipophilicity, and conformational studies” (2010).
Values after ≈ are worked out from the molar mass of the structure shown.

Assays:
Escherichia coli [1] = assay: Antibacterial activity against Escherichia coli ATCC 35210 at […] degC measured after 24 hr by microdilution method; assay type: functional; details: ATCC 35210, 24 h
In short: (§1)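 Bacteria suspended in sterile saline at 1.0×10⁵ CFU/ml and added at 1.0×10⁴ CFU per well to LB broth with compound (1 mg/ml) in 96-well plates. Incubated 24 h at […] °C. MIC was the lowest concentration without visible growth under a binocular microscope. OD 655 nm was read against a blank and a positive control.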

Salmonella typhimurium [2] = assay: Antibacterial activity against Salmonella enterica subsp. enterica serovar Typhimurium ATCC 13311 at […] degC measured after 24 hr by microdilution method; assay type: functional; details: ATCC 13311, 24 h; in short: as §1
Pseudomonas aeruginosa [3] = assay: Antibacterial activity against Pseudomonas aeruginosa ATCC 27853 at […] degC measured after 72 hr by microdilution method; assay type: functional; details: ATCC 27853, 72 h
In short: (§2)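 Bactericidal endpoint: after the 24 h broth microdilution (1.0×10⁴ CFU per well, LB broth, […] °C), wells were serially subcultured into plates of fresh broth and incubated a further 72 h. MBC was the lowest concentration with no visible growth, taken as 99.5% killing of the original inoculum.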

Staphylococcus aureus [4] = assay: Antibacterial activity against Staphylococcus aureus ATCC 6538 at […] degC measured after 72 hr by microdilution method; assay type: functional; details: ATCC 6538, 72 h; in short: as §2
Listeria monocytogenes [5] = assay: Antibacterial activity against Listeria monocytogenes NCTC 7973 at […] degC measured after 72 hr by microdilution method; assay type: functional; details: NCTC 7973, 72 h; in short: as §2
Listeria monocytogenes [6] = assay: Antibacterial activity against Listeria monocytogenes NCTC 7973 at […] degC measured after 24 hr by microdilution method; assay type: functional; details: NCTC 7973, 24 h; in short: as §1
Talaromyces funiculosus = assay: Antifungal activity against Talaromyces funiculosus ATCC 36839 at 28 degC measured after 72 hr by microdilution method; assay type: functional; details: ATCC 36839, 72 h
In short: (§3)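 Fungi were kept on malt agar at 4 °C. Spores were washed off with sterile 0.85% saline containing 0.1% Tween 80 and adjusted to about 1.0×10⁵ per well. Compounds were dissolved in DMSO (1 mg/ml stock) and serially diluted in malt broth with inoculum in 96-well plates, 72 h at 28 °C, for MIC. MFC came from subculture into fresh broth for a further 72 h at 28 °C.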

Staphylococcus aureus [7] = assay: Antibacterial activity against Staphylococcus aureus ATCC 6538 at […] degC measured after 24 hr by microdilution method; assay type: functional; details: ATCC 6538, 24 h; in short: as §1
Aspergillus fumigatus = assay: Antifungal activity against plant isolate Aspergillus fumigatus at 28 degC measured after 72 hr by microdilution method; assay type: functional; in short: as §3
Bacillus cereus [8] = assay: Antibacterial activity against clinical isolate Bacillus cereus at […] degC measured after 72 hr by microdilution method; assay type: functional; in short: as §2
Proteus mirabilis [9] = assay: Antibacterial activity against Proteus mirabilis at […] degC measured after 24 hr by microdilution method; assay type: functional; in short: as §1
Micrococcus flavus [10] = assay: Antibacterial activity against Micrococcus flavus ATCC 10240 at […] degC measured after 72 hr by microdilution method; assay type: functional; details: ATCC 10240, 72 h; in short: as §2
Aspergillus flavus = assay: Antifungal activity against Aspergillus flavus ATCC 9643 at 28 degC measured after 72 hr by microdilution method; assay type: functional; details: ATCC 9643, 72 h; in short: as §3
Penicillium ochrochloron = assay: Antifungal activity against Penicillium ochrochloron ATCC 9112 at 28 degC measured after 72 hr by microdilution method; assay type: functional; details: ATCC 9112, 72 h; in short: as §3
Aspergillus niger = assay: Antifungal activity against Aspergillus niger ATCC 6275 at 28 degC measured after 72 hr by microdilution method; assay type: functional; details: ATCC 6275, 72 h; in short: as §3
Bacillus cereus [11] = assay: Antibacterial activity against clinical isolate Bacillus cereus at […] degC measured after 24 hr by microdilution method; assay type: functional; in short: as §1
Micrococcus flavus [12] = assay: Antibacterial activity against Micrococcus flavus ATCC 10240 at […] degC measured after 24 hr by microdilution method; assay type: functional; details: ATCC 10240, 24 h; in short: as §1
Trichoderma viride = assay: Antifungal activity against Hypocrea rufa IAM 5061 at 28 degC measured after 72 hr by microdilution method; assay type: functional; details: IAM 5061, 72 h; in short: as §3
Fulvia fulva = assay: Antifungal activity against Passalora fulva TK5318 at 28 degC measured after 72 hr by microdilution method; assay type: functional; details: TK5318, 72 h; in short: as §3
Pseudomonas aeruginosa [13] = assay: Antibacterial activity against Pseudomonas aeruginosa ATCC 27853 at […] degC measured after 24 hr by microdilution method; assay type: functional; details: ATCC 27853, 24 h; in short: as §1
Salmonella typhimurium [14] = assay: Antibacterial activity against Salmonella enterica subsp. enterica serovar TyphimuriumATCC 13311 at […] degC measured after 72 hr by microdilution method; assay type: functional, Salmonella enterica subsp. enterica serovar Typhimurium; details: ATCC 13311, 72 h; in short: as §2
Proteus mirabilis [15] = assay: Antibacterial activity against Proteus mirabilis at […] degC measured after 72 hr by microdilution method; assay type: functional; in short: as §2
Aspergillus versicolor = assay: Antifungal activity against Aspergillus versicolor ATCC 11730 at 28 degC measured after 72 hr by microdilution method; assay type: functional; details: ATCC 11730, 72 h; in short: as §3
Escherichia coli [16] = assay: Antibacterial activity against Escherichia coli ATCC 35210 at […] degC measured after 72 hr by microdilution method; assay type: functional; details: ATCC 35210, 72 h; in short: as §2

Row | SMILES | MIC (Escherichia coli [1]) [µM] | MIC (Salmonella typhimurium [2]) [µM] | MBC (Pseudomonas aeruginosa [3]) [µM] | MBC (Staphylococcus aureus [4]) [µM] | MBC (Listeria monocytogenes [5]) [µM] | MIC (Listeria monocytogenes [6]) [µM] | MFC (Talaromyces funiculosus) [µM] | MIC (Talaromyces funiculosus) [µM] | MIC (Staphylococcus aureus [7]) [µM] | MFC (Aspergillus fumigatus) [µM] | MIC (Aspergillus fumigatus) [µM] | MBC (Bacillus cereus [8]) [µM] | MIC (Proteus mirabilis [9]) [µM] | MBC (Micrococcus flavus [10]) [µM] | MFC (Aspergillus flavus) [µM] | MIC (Aspergillus flavus) [µM] | MFC (Penicillium ochrochloron) [µM] | MIC (Penicillium ochrochloron) [µM] | MFC (Aspergillus niger) [µM] | MIC (Aspergillus niger) [µM] | further results
1 | COc1cc(Cc2nnc(Nc3ccc(Cl)cc3)s2)c(S(=O)(=O)N2CCCC2)cc1OC | 15.2 (≈ 7.52 µg/mL) | 10.1 (≈ 5 µg/mL) | 40.4 (≈ 20 µg/mL) | 40.4 (≈ 20 µg/mL) | 40.4 (≈ 20 µg/mL) | 40.4 (≈ 20 µg/mL) | 20.2 (≈ 10 µg/mL) | 10.1 (≈ 5 µg/mL) | 20.2 (≈ 10 µg/mL) | 40.4 (≈ 20 µg/mL) | 20.2 (≈ 10 µg/mL) | 40.4 (≈ 20 µg/mL) | 20.2 (≈ 10 µg/mL) | 40.4 (≈ 20 µg/mL) | 40.4 (≈ 20 µg/mL) | 20.2 (≈ 10 µg/mL) | 40.4 (≈ 20 µg/mL) | 20.2 (≈ 10 µg/mL) | 40.4 (≈ 20 µg/mL) | 20.2 (≈ 10 µg/mL) | MIC (Bacillus cereus [11]): 20.2 µM (≈ 10 µg/mL); MIC (Micrococcus flavus [12]): 20.2 µM (≈ 10 µg/mL); MFC (Trichoderma viride): 20.2 µM (≈ 10 µg/mL); MIC (Trichoderma viride): 10.1 µM (≈ 5 µg/mL); MFC (Fulvia fulva): 20.2 µM (≈ 10 µg/mL); MIC (Fulvia fulva): 10.1 µM (≈ 5 µg/mL); MIC (Pseudomonas aeruginosa [13]): 20.2 µM (≈ 10 µg/mL); MBC (Salmonella typhimurium [14]): 20.2 µM (≈ 10 µg/mL); MBC (Proteus mirabilis [15]): 40.4 µM (≈ 20 µg/mL); MFC (Aspergillus versicolor): 40.4 µM (≈ 20 µg/mL); MIC (Aspergillus versicolor): 20.2 µM (≈ 10 µg/mL); MBC (Escherichia coli [16]): 40.4 µM (≈ 20 µg/mL)
2 | COc1cc(Cc2nnc(Nc3ccc([N+](=O)[O-])cc3)s2)c(S(=O)(=O)N2CCCC2)cc1OC | 19.8 (≈ 10 µg/mL) | 39.6 (≈ 20 µg/mL) | 39.6 (≈ 20 µg/mL) | 39.6 (≈ 20 µg/mL) | 39.6 (≈ 20 µg/mL) | 19.8 (≈ 10 µg/mL) | 19.8 (≈ 10 µg/mL) | 9.9 (≈ 5.01 µg/mL) | 19.8 (≈ 10 µg/mL) | 19.8 (≈ 10 µg/mL) | 9.9 (≈ 5.01 µg/mL) | 39.6 (≈ 20 µg/mL) | 39.6 (≈ 20 µg/mL) | 39.6 (≈ 20 µg/mL) | 39.6 (≈ 20 µg/mL) | 19.8 (≈ 10 µg/mL) | 39.6 (≈ 20 µg/mL) | 19.8 (≈ 10 µg/mL) | 39.6 (≈ 20 µg/mL) | 19.8 (≈ 10 µg/mL) | MIC (Bacillus cereus [11]): 19.8 µM (≈ 10 µg/mL); MIC (Micrococcus flavus [12]): 19.8 µM (≈ 10 µg/mL); MFC (Trichoderma viride): 19.8 µM (≈ 10 µg/mL); MIC (Trichoderma viride): 9.9 µM (≈ 5.01 µg/mL); MFC (Fulvia fulva): 19.8 µM (≈ 10 µg/mL); MIC (Fulvia fulva): 9.9 µM (≈ 5.01 µg/mL); MIC (Pseudomonas aeruginosa [13]): 19.8 µM (≈ 10 µg/mL); MBC (Salmonella typhimurium [14]): 79.2 µM (≈ 40 µg/mL); MBC (Proteus mirabilis [15]): 79.2 µM (≈ 40 µg/mL); MFC (Aspergillus versicolor): 39.6 µM (≈ 20 µg/mL); MIC (Aspergillus versicolor): 19.8 µM (≈ 10 µg/mL); MBC (Escherichia coli [16]): 39.6 µM (≈ 20 µg/mL)
